Test results from ChEMBL document CHEMBL4270570 (Eur J Med Chem, 2018).

What was measured:
[1] = system: Human immunodeficiency virus 1; test: Antiviral activity against HIV1 infected in CD4/CXCR4/CCR5 expressing human P4R5 MAGI cells preincubated with cells for 24 hrs followed by viral infection measured after 48 hrs by beta-galactosidase reporter gene assay; type: functional, organism-based
[2] = Cytotoxicity against human P4R5 MAGI cells; type: cell-based
In short: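 P4R5 cells express CD4, CXCR4, CCR5 and an HIV LTR-driven β-galactosidase reporter. They were seeded at 4×10^3 cells per well in DMEM/10% FBS with puromycin (1 µg/mL).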

Gag-Pol polyprotein = Gag-Pol polyprotein (Human immunodeficiency virus type 1 group M subtype B (isolate HXB2)(HIV-1), UniProt P04585); test: Inhibition of HIV1 reverse transcriptase polymerase activity using 18 nucleotide DNA primer and 100 nucleotide DNA template after 30 mins; design: species or system Human immunodeficiency virus 1
In short: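 Full-length RT at 20 nM with 40 nM template/primer (18-nt DNA primer on 100-nt DNA template) and 10 µM dNTPs in 50 mM Tris pH 7.8, 50 mM NaCl. Started with 6 mM MgCl2, with 1% DMSO and increasing compound concentrations. Primer extension ran 30 min at 37 °C and was stopped with 100 mM EDTA.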

[3] = molecular target: Human immunodeficiency virus type 1 integrase (Human immunodeficiency virus 1, UniProt Q7ZJM1); test: Inhibition of HIV integrase strand transfer activity using 5'-biotin/3'-Cy5-labeled DNA substrate preincubated for 5 mins followed by substrate addition measured after 30 mins by HTS assay
[4] = molecular target: Human immunodeficiency virus type 1 reverse transcriptase (Human immunodeficiency virus 1, UniProt Q72547); test: Inhibition of HIV1 reverse transcriptase RNaseH activity using 3'-fluorescein/5'-Dabcyl labeled HTS-1 substrate
[5] = Effective permeability of the compound at 10 uM after 5 hrs by PAMPA; type: ADME
In short: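 Lipid-precoated PAMPA plates thawed 30 min at room temperature. Compounds diluted from 10 mM DMSO stock into DPBS to 10 µM final and placed in donor wells, with DPBS in acceptor wells. Incubated 5 h at 25 °C without agitation. Donor and acceptor concentrations measured by LC-MS/MS. Pe calculated from acceptor and equilibrium concentrations, filter area 0.3 cm² and well volumes.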

Human immunodeficiency virus type 1 integrase, sequence (Q7ZJM1 whole entry): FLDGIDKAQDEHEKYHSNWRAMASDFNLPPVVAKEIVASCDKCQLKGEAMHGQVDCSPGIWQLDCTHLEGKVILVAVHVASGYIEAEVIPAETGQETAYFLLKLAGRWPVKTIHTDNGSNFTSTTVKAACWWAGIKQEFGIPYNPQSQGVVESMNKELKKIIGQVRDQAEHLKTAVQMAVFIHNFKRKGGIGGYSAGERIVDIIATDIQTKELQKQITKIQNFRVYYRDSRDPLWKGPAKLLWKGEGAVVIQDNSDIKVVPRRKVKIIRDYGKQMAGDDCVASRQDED

| Compound | EC50 [1] | CC50 [2] | IC50 (Gag-Pol polyprotein) | IC50 [3] | IC50 [4] | Peff [5] |
| --- | --- | --- | --- | --- | --- | --- |
| Cc1cc(-c2ccc(Sc3cc(=O)n(O)c(=O)[nH]3)cc2)ccc1F | 18 µM | > 100 µM | > 10 µM | > 10 µM | 0.005 µM |  |
| O=c1cc(Sc2cccc(C(F)(F)F)c2)[nH]c(=O)n1O | 6.2 µM | > 100 µM | > 10 µM | 0.88 µM | 0.013 µM |  |
| O=c1cc(Sc2ccc(-c3cccc(F)c3)cc2)[nH]c(=O)n1O | 7.2 µM | > 100 µM | 10 µM | > 1 µM | 0.005 µM |  |
| COc1cccc(Sc2cc(=O)n(O)c(=O)[nH]2)c1 | 16 µM | > 100 µM | > 10 µM | 2.7 µM | 0.013 µM |  |
| O=c1cc(Sc2ccc(-c3ccc(O)cc3)cc2)[nH]c(=O)n1O | > 20 µM | > 100 µM | > 10 µM | 0.17 µM | 0.004 µM | 0.039 ×10⁻⁶ cm/s |
| COc1ccccc1Sc1cc(=O)n(O)c(=O)[nH]1 | 9 µM | > 100 µM | > 10 µM | 8.4 µM | 0.017 µM |  |
| Cc1ccc(Sc2cc(=O)n(O)c(=O)[nH]2)cc1 | > 20 µM | > 100 µM | > 10 µM | 2.8 µM | 0.033 µM | 0.92 ×10⁻⁶ cm/s |
| COc1cccc(-c2ccc(Sc3cc(=O)n(O)c(=O)[nH]3)cc2)c1 | 7.7 µM | > 100 µM | 10 µM | > 1 µM | 0.005 µM |  |
| O=c1cc(Sc2ccccc2C(F)(F)F)[nH]c(=O)n1O | 6.6 µM | > 100 µM | > 10 µM | 0.88 µM | 0.012 µM |  |
| CCc1ccc(Sc2cc(=O)n(O)c(=O)[nH]2)cc1 | 11 µM | > 100 µM | > 10 µM | 1.3 µM | 0.01 µM |  |
| O=c1cc(Sc2ccc(F)cc2)[nH]c(=O)n1O | > 20 µM | > 100 µM | > 10 µM | 6.8 µM | 0.037 µM |  |
| O=c1cc(Sc2ccccc2Br)[nH]c(=O)n1O | 6.5 µM | > 100 µM | > 10 µM | 1.1 µM | 0.008 µM |  |
| O=c1[nH]c(Sc2ccc(Br)cc2)c(I)c(=O)n1O |  |  | 0.46 µM |  | 0.12 µM |  |
| O=c1cc(Sc2cccc(-c3ccc(Cl)cc3)c2)[nH]c(=O)n1O | 10 µM | > 100 µM | 7.8 µM | > 1 µM | 0.005 µM |  |
| O=c1cc(Sc2cccc(-c3ccc(F)cc3)c2)[nH]c(=O)n1O | 5 µM | > 100 µM | 9.9 µM | > 0.14 µM | 0.005 µM |  |
| COc1ccc(Sc2cc(=O)n(O)c(=O)[nH]2)cc1 | > 20 µM | > 100 µM | > 10 µM | 3.6 µM | 0.012 µM |  |
| Cc1ccc(-c2ccc(Sc3cc(=O)n(O)c(=O)[nH]3)cc2)cc1 | 7.5 µM | > 100 µM | 7 µM | > 1 µM | 0.006 µM |  |
| O=c1cc(Sc2ccc(Cl)cc2)[nH]c(=O)n1O | > 20 µM | > 100 µM | > 10 µM | 0.64 µM | 0.012 µM | 0.35 ×10⁻⁶ cm/s |
| O=c1cc(Sc2ccc(O)cc2)[nH]c(=O)n1O | > 20 µM | > 100 µM | > 10 µM | 1.6 µM | 0.011 µM |  |
| O=c1cc(Sc2cccc(-c3cccc(F)c3)c2)[nH]c(=O)n1O | 6.5 µM | > 100 µM | 9.6 µM | 0.24 µM | 0.006 µM |  |
| O=c1cc(Sc2ccccc2-c2ccc(C(F)(F)F)cc2)[nH]c(=O)n1O | 7 µM | > 100 µM | > 10 µM | > 100 µM | 0.013 µM |  |
| O=c1cc(Sc2ccccc2)[nH]c(=O)n1O | 11 µM | > 100 µM | > 10 µM | 1.1 µM | 0.016 µM |  |
| COc1ccc(-c2ccc(Sc3cc(=O)n(O)c(=O)[nH]3)cc2)cc1 | 10 µM | > 100 µM | 10 µM | > 100 µM | 0.006 µM |  |

| Compound | EC50 [1] | CC50 [2] | IC50 (Gag-Pol polyprotein) | IC50 [3] | IC50 [4] | Peff [5] |
| --- | --- | --- | --- | --- | --- | --- |
| O=c1cc(Sc2cccc(F)c2)[nH]c(=O)n1O | 9.1 µM | > 100 µM | > 10 µM | 0.49 µM | 0.014 µM |  |
| O=c1cc(Sc2ccc(-c3ccccc3)cc2)[nH]c(=O)n1O |  |  | 3.2 µM |  | 0.09 µM |  |
| O=c1cc(Sc2ccccc2F)[nH]c(=O)n1O | 4.7 µM | > 100 µM | > 10 µM | 0.77 µM | 0.015 µM |  |
| O=c1cc(Sc2cccc(-c3ccc(C(F)(F)F)cc3)c2)[nH]c(=O)n1O | 11 µM | > 100 µM | 10 µM | > 0.14 µM | 0.007 µM |  |
| O=c1[nH]c(Sc2ccc(Br)cc2)c(Br)c(=O)n1O |  |  | 5 µM |  | 0.07 µM |  |
| O=c1cc(Sc2ccc([N+](=O)[O-])cc2)[nH]c(=O)n1O | > 20 µM | > 100 µM | > 10 µM | 3.4 µM | 0.012 µM | 0.032 ×10⁻⁶ cm/s |
| O=c1cc(Sc2cccc(-c3cccc(C(F)(F)F)c3)c2)[nH]c(=O)n1O | 8.3 µM | > 100 µM | 7.7 µM | > 1 µM | 0.007 µM |  |
| COc1ccc(-c2ccc(Sc3cc(=O)n(O)c(=O)[nH]3)cc2)cc1OC | > 20 µM | > 100 µM | 10 µM | 0.33 µM | 0.004 µM | 0.9 ×10⁻⁶ cm/s |
| O=c1cc(Sc2ccc(-c3cccc(C(F)(F)F)c3)cc2)[nH]c(=O)n1O | > 20 µM | > 100 µM | > 10 µM | > 100 µM | 0.008 µM |  |
| O=c1cc(Sc2cccc(Cl)c2)[nH]c(=O)n1O | 6.3 µM | > 100 µM | > 10 µM | 0.59 µM | 0.011 µM |  |
| O=c1cc(Sc2cccc(Br)c2)[nH]c(=O)n1O | 8.2 µM | > 100 µM | > 10 µM | 1.2 µM | 0.011 µM |  |
| O=c1cc(Sc2ccc(-c3ccc(F)cc3)cc2)[nH]c(=O)n1O | 12 µM | > 100 µM | > 10 µM | > 1 µM | 0.006 µM |  |
| O=c1cc(Sc2ccc(Br)cc2)[nH]c(=O)n1O |  |  | 7 µM |  | 0.01 µM |  |
| COc1cc(OC)cc(-c2ccc(Sc3cc(=O)n(O)c(=O)[nH]3)cc2)c1 | 17 µM | > 100 µM | > 10 µM | > 100 µM | 0.006 µM |  |
| O=c1cc(Sc2ccc(C(F)(F)F)cc2)[nH]c(=O)n1O | > 20 µM | > 100 µM | > 10 µM | > 10 µM | 0.031 µM |  |
| O=c1cc(Sc2ccc(-c3ccc(Cl)cc3)cc2)[nH]c(=O)n1O | 16 µM | > 100 µM | > 10 µM | > 1 µM | 0.007 µM |  |
| COc1cccc(-c2ccc(Nc3cc(=O)n(O)c(=O)[nH]3)cc2)c1 | > 25 µM | > 25 µM |  |  |  |  |
| O=c1cc(Sc2cccc3ccccc23)[nH]c(=O)n1O | 6.3 µM | > 100 µM | 10 µM | 0.79 µM | 0.007 µM |  |
| COc1ccc(-c2ccc(Sc3cc(=O)n(O)c(=O)[nH]3)cc2)cc1F | 8 µM | > 100 µM | 6.8 µM | > 0.14 µM | 0.004 µM |  |
| O=c1cc(Sc2cccc(-c3ccc(F)c(Cl)c3)c2)[nH]c(=O)n1O | 11 µM | > 100 µM | 5.6 µM | > 1 µM | 0.005 µM |  |
| O=c1cc(Sc2ccc(-c3ccc(C(F)(F)F)cc3)cc2)[nH]c(=O)n1O | 12 µM | > 100 µM | 8.4 µM | > 1 µM | 0.039 µM |  |
| CCc1ccccc1Sc1cc(=O)n(O)c(=O)[nH]1 | 6.2 µM | > 100 µM | > 10 µM | 0.75 µM | 0.01 µM |  |
| O=c1cc(Sc2ccccc2-c2ccc(F)cc2)[nH]c(=O)n1O | 11 µM | > 100 µM | > 10 µM | > 100 µM | 0.012 µM |  |
